# Screening data (PubChem BioAssay)
# CHO-K1 Ca antag – nonselective inhibitor or artifact in parental CHO-K1 cells. ATP-induced calcium, Fluo-8 fluorescence. inhibition, % at 3 µM. 360,000 tested, 0.6% active. AID 602250;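 active = inhibition above a per-plate cutoff, the plate's mean sample inhibition plus 3 SD, cut at about 24% in these data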;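 note: 0% = DMSO plus EC80 ATP and 100% = DMSO alone without ATP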
# OX1R antag-1 – antagonists of human orexin 1 receptor (OX1R). Orexin/Hypocretin receptor type 1 (Homo sapiens), O43613. OX1R-expressing cells, FRET antagonist read-out. inhibition, % at 6.6 µM. 330,000 tested, 1.8% active. AID 485270, 2010; in the data active = inhibition mostly above about 38%, no sharp cut-off; inactive = mostly below about 40%;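 note: 0% = agonist challenge alone and 100% = reference antagonist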
# Target sequence (O43613 whole entry, looked up): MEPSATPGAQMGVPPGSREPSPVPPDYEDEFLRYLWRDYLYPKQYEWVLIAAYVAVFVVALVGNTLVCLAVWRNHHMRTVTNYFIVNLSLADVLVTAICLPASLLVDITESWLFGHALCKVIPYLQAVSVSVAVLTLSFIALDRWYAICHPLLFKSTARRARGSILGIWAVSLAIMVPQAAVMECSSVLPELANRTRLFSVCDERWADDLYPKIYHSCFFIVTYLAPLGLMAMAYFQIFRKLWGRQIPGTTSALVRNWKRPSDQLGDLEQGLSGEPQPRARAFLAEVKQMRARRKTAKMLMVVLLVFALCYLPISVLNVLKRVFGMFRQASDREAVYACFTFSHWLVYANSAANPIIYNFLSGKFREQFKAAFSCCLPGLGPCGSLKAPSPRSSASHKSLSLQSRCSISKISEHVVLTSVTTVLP
# CHO-K1 Ca ag – counter-screen for M1 agonists: effect in parental CHO-K1 cells; 360,000 tested, 0.48% active; activation, % at 3 µM; Fluo-8 calcium fluorescence; scaled to maximal ATP response, vehicle zero; AID 602248, 2012; in the data active = activation above about 15%;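 note: untransfected CHO-K1 host cells lacking M1 receptor as counterscreen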
# OX1R antag-2 – OX1R (HCRTR1) antagonists, primary screen, fluorescence, CHO/OX1R cells, Fluo-8 calcium, orexin A. Orexin/Hypocretin receptor type 1 (Homo sapiens), O43613. Fluo-8 calcium fluorescence. inhibition, % at 5 µM. 330,000 tested, 0.43% active;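 active = inhibition above its plate's threshold, mean inhibition of all tested compounds on the plate plus 3 SD, cut at about 37% in these data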;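 note: 0% = orexin A challenge wells and 100% = SB-334867-A antagonist wells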
# CHO parental Ca – ATP-evoked calcium signal inhibitors, parental CHO, primary screen, counter-screen for OX1R antagonist project, cell-based, fluorescence, Fluo-8 calcium dye; 330,000 tested, 0.63% active; parental CHO-K1, ATP-induced calcium, Fluo-8 fluorescence; inhibition, % at 5.6 µM;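 active = inhibition above that plate's mean sample inhibition plus 3 SD, cut at about 26% in these data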;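 note: 0% = ATP-challenged DMSO wells and 100% = DMSO wells without ATP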
#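 Assay system: parental CHO cells; Read-out basis: percent inhibition of ATP-evoked calcium rise, normalized to controls; Benchmarks: ATP and no-ATP DMSO wells; Compound dosing: single nominal dose of 5.6 µM per compound; Signal: Fluo-8 calcium dye fluorescence; Also added: ATP as calcium-mobilizing challenge; Repeats: singlicate.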
# CHO-K1 Ca PAM – nonselective calcium activators in parental CHO-K1 cells, primary screen, counter-screen for M1 PAM project, cell-based, Fluo-8 calcium fluorescence, full deck, 1536-well | ATP EC20; 0% at ATP EC20, 100% at ATP max | activation, % at 3 µM | 360,000 tested, 0.02% active;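 active = activation above the run cutoff, the mean activation of all test compounds plus 3 SD, cut at about 40% in these data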;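 note: peak over basal fluorescence ratio in a 140 s read after ATP addition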
# The depositor's hits bear a star; nt = not tested or not shown. Only some compounds are listed: those with a hit (about 2.9% of all), similar ones and a draw of the others.
SMILES,CHO-K1 Ca antag,OX1R antag-1,CHO-K1 Ca ag,OX1R antag-2,CHO parental Ca,CHO-K1 Ca PAM
C/C(=N\Nc1ccc(C(=O)O)cc1)c1ccc(-n2ccnc2)cc1,-6,13,1,-4,-6,6
O=C(NCC1CCCO1)c1cc2c([nH]c3ccccc32)c(-c2cccc(Cl)c2)n1 (centres undefined),14,50*,5,9,1,-19
COc1ccc(C(=O)Nc2cc3c4c(c2)C(C)C(=O)N4CCC3)cc1OC (centres undefined),-11,21,1,-18,-8,11
COc1ccc(C)cc1NC(=O)c1ccccc1NS(=O)(=O)c1cccc2cccnc12,-10,70*,0,15,-12,24
CCOC(=O)CN(Cc1sccc1C)C(=O)Nc1ccc(OC)cc1OC,25*,7,0,-8,-15,-14
COc1ncc(-c2ccc3c(c2)S(=O)(=O)c2cccc(C(=O)O)c2C3=O)cn1,-7,38*,0,-1,7,-1
Cn1c(=O)c(C(=O)NNC(=O)c2ccccc2Br)c(O)c2ccccc21,-6,26,0,-38,-23,-2
Cc1cc(/C=C2/C(=N)N3C(=NC2=O)SN=C3S(C)(=O)=O)c(C)n1-c1ccccc1F,0,47*,1,14,-3,8
CC1CN(C(=O)CCC(=O)NCc2ccc(Cl)cc2)c2ccccc2S1 (centres undefined),13,7,3,-4,8,-5
CCCCCCCCN1C(=O)[C@H](CC(=O)NCc2ccc(OC)c(OC)c2)C[C@@]2(C(=O)OC)CCCCC=C12,-4,nt,-1,nt,nt,-8
O=C(O)c1ccccc1NC(=O)c1cc(-c2ccccc2)nc2ccccc12,8,57*,2,-25,-17,-20
COc1ccc([C@H]2C(C(=O)O)=C[C@@H](CC3CCCC3)N2S(=O)(=O)c2ccc(C)cc2)cc1OC,-8,9,1,-40,-21,13
O=C1[C@@H]2[C@@H](CN3CN(c4ccccc4)N=C(c4ccccc4)[C@@]23c2ccccc2)C(=O)N1c1ccccc1,-30,nt,1,nt,nt,42*
O=C(NCCO)c1ccc2c3n(nc2c1)-c1ccc(Cl)cc1CO3,-4,38,0,-11,-5,12
COC(=O)CCSc1cc(NCCOC(C)=O)c([N+](=O)[O-])c2nonc12,-9,53*,0,-5,2,11
Cc1ccc(C2(C)NC(=O)N(CC(=O)N3CCc4ccccc43)C2=O)cc1 (centres undefined),-17,4,20*,6,-16,11
O=C(Nc1ccc(C2=NCCN2)cc1)c1ccc(C(=O)Nc2ccc(C3=NCCN3)cc2)c([N+](=O)[O-])c1,-3,38*,1,-12,-17,-5
Cc1oc2cc3oc(=O)c(CCC(=O)N(C)CC(=O)O)c(C)c3cc2c1C,1,-7,-1,-15,3,8
O=C(/C=C/c1cccc(C(F)(F)F)c1)Nc1cccc(C(F)(F)F)c1,11,36*,4,31,-5,-6
COCCCNC(=O)/C(C#N)=C/c1c(N2CCN(C)CC2)nc2ccccn2c1=O,-3,47*,0,-19,-7,-22
O=C(CN1C(=O)c2ccc([N+](=O)[O-])cc2C1=O)NC1CCS(=O)(=O)C1 (centres undefined),-24,56*,2,-6,4,17
Nc1n[nH]c2cc(=O)n(-c3ccc(Cl)cc3)nc12,-11,46*,1,-1,-7,-3
Cn1c(C(=O)N2CCN(c3ccc(Cl)cc3)CC2)cc2c(=O)[nH]c3ccccc3c21,0,24,2,-23,-13,-2
O=C(NNc1ccc([N+](=O)[O-])cc1[N+](=O)[O-])c1ccco1,4,86*,8,-20,-7,-5
CC(=O)c1cccc(NC(=O)Nc2cccs2)c1,26*,22,1,-10,-17,-3
SMILES,CHO-K1 Ca antag,OX1R antag-1,CHO-K1 Ca ag,OX1R antag-2,CHO parental Ca,CHO-K1 Ca PAM
COc1ccc(CCNS(=O)(=O)c2ccc3c(c2)CCN3C(=O)CCC(=O)O)cc1OC,5,-3,19*,6,-10,12
CC(C)(C)N(Cc1ccccc1)C(=O)COC(=O)C1CC(=O)N(Cc2ccccc2)C1 (centres undefined),13,nt,1,nt,nt,1
Cc1cc(O)c(C(=O)/C=C/c2ccccc2O)c(=O)o1,24*,nt,3,nt,nt,9
CC1=C(C(=O)Nc2ccc(F)cc2)C(c2ccncc2)C2=C(CCCC2=O)N1 (centres undefined),24*,15,0,-12,-9,-7
COc1ccccc1N1CCN(C(=O)C2CCCN(S(=O)(=O)c3ccc4c(c3)CCCN4C(C)=O)C2)CC1 (centres undefined),8,33,11,29,28,-22
COc1ccc(C(=O)Nc2nc(CC(=O)NCc3ccc(F)cc3)cs2)cc1,12,4,20*,-9,5,-13
O=C(O)CC1(CC(=O)Nc2cccc(C(=O)O)c2)CCCC1,-8,0,1,-12,-8,7
O=C(Nc1nccs1)c1ccc([N+](=O)[O-])cc1,-11,42*,2,-11,-8,14
CCOC(=O)/C(C#N)=C1/C=C(C)NC(c2ccccc2O)=N1,-9,40*,5,25,-3,-1
CCc1nc2c(OCCC3CCCCC3)cccn2c1N(C)C(=O)c1cccs1,-4,nt,0,nt,nt,-15
Cc1cccc(C)c1OCC(=O)Nc1cccc(S(=O)(=O)N2CCCCCC2)c1,-5,nt,2,nt,nt,-3
C=CCNC(=O)c1cc2c(=O)n3cc(C)ccc3nc2nc1NCC1CCCO1 (centres undefined),nt,47*,nt,-9,7,nt
CC1CCN(S(=O)(=O)c2nnc(NC(=O)c3ccccc3Br)s2)CC1,7,34,2,-8,1,10
Cc1cccc(-n2c(SCC(=O)N3CC(=O)Nc4ccccc43)nc3ccccc3c2=O)c1,-7,32,5,-4,-18,22
O=C(COC(=O)c1ccc(F)cc1F)NCCNC(=O)COC(=O)c1ccc(F)cc1F,-6,32,1,-2,4,10
CCCCNc1nc(CC)c2c(c1C#N)CCCC2,10,18,0,-10,-8,4
COc1ccccc1OCC(=O)NC1CCSc2ccccc21 (centres undefined),-21,6,1,-12,-19,17
Cc1ccsc1C(=O)NCCc1nnc2ccccn12,-3,2,2,3,6,-5
CC1(C(=O)NS(=O)(=O)C2CC2)CCN(C(=O)c2ccc(F)cc2Cl)C1 (centres undefined),2,nt,0,nt,nt,-6
